The labels stand for the following.
B1: tRNA (parent)
chain: GUUCCGUUGGCGUAAUGGUAACGCGUCUCCCUCCUAAGGAGAAGACUGCGGGUUCGAGUCCCGUACGGAACG

Fewer inactive variants are shown than the library holds.

This is an account of results in the RNAGym collection of RNA variant scans (doi:10.1126/science.aae0568).

The data set covers variants of B1. In words: yeast fitness relative to wild type (ratio to wild type); higher = fitter; tRNA-Arg(CCU), competitive growth, 37 C, YPD. The method, boiled down:
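Start and end populations of a pooled competition were compared by 100-nucleotide paired-end sequencing of gene amplicons. The Saccharomyces cerevisiae strains carried tRNA-Arg(CCU) gene variants at the native genomic locus, synthesised with a 3% per-site mutation rate at 69 sites, and competed in YPD at 37°C for 24 hours in six parallel replicates. Darwinian fitness relative to wild type was based on the change in genotype frequencies. Genotypes required ≥ 100 starting reads, and estimates < 0.5 were set to 0.5.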
With GUGCCGUCGGCGUAAUGGUAACGAGUCUCUCUCCUAAGGAGAAGACUGCGGGUUCGAGUCCCGUACGGAACG [U3G U8C C24A C30U], the yeast fitness is at most 0.5. As for GUGCCGUCGGCGUAAUGGUAACGCGUCUCCCUCCUAAGGAGAAGACUGCGGGUUCGAGUCCCGUACGGACCG [U3G U8C A70C], the yeast fitness was 0.59. Regarding GUGCCGUCGGCGUAAUGGUAACGCGUCUCCCUCCUAAGGAGAAGACUGCGGGUUCGAGUCCCGUACGCAACG [U3G U8C G68C], the yeast fitness is at most 0.5. In the case of GUGCCGUUGGCGUAAUGGUAACGCGUCUCCCUCCUAAGGAGAAGACUGCGGGUUCGAGUCCUGUACGGAACG [U3G C62U] it was 0.873; in that of GUGCCGUUGGCGUAAUGGUAACGCGUCUCCCUCCUAAGGAGAAGACUGCGGGUUCGAGUCCGGUACGGAACG [U3G C62G], 0.739; in that of GUGCCGUUGGCGUAAUGAUAACGCGUCACCCUCCUAAGGAGAAGACUGCGGGUUCGAGUCCCGUACGGAACG [U3G G18A U28A], 0.613. Consider GUGCCGAUAGCGUAAUGGUAACGCGUCUCCCUCCUAAGGAGAAGACUGCGGGUUCGAGUCCCGUACGGUACG [U3G U7A G9A A69U], for which the yeast fitness is at most 0.5. As to GUGCCGUUGGCGUAAUGGUAACGCGUCUCCCUCCGAAGGCGAAGACUACGGGUUCGAGUUCCGGUCGGCACG [U3G U35G A40C G48A C60U U64G A65U A69C], the yeast fitness is at most 0.5. In the case of GUGCCGUCGGCGUAAUGGUAACGCGUCUCCCUCCUAAGGAGAAGACUGCGGGUUCGAGUCCCGUACGGAACG [U3G U8C] it was 0.681. For GUGCCGUUGGCGUAAUGGUAACGCGUCUCCAUCCUAAGGAGAAGACUGCAGGUUCGAGUCCCGUACAGAACG [U3G C31A G50A G67A], the yeast fitness was at most 0.5. As for GUGCCGUCGGCGUAAUGGUAACGCGUCUCCCUCCUAAGGAGACGACUGCGGGUUCGAGUCCCGUACGGAACG [U3G U8C A43C], the yeast fitness is at most 0.5. In the case of GUGCCGUUGGCGUAAUCGUAACGCGUCUCCCUACUAAGGAGAAGACUGCGGGGACGAGUCCCGUACGGAACG [U3G G17C C33A U53G U54A], the yeast fitness is at most 0.5. As to GUGCCGUUGGCGUAAUGGUAACGCGUCUCCCUCCUAAGGAGAAGACUGCGGGUUCGAGUACCGUAUGGAACG [U3G C60A C66U], the yeast fitness is at most 0.5.

Consider GUGCCAUUGGCGUAGUGGUAACGCGUCUCCCUCAUAAGGAGAAGACUGCGGGUUCGAGUCCCGUACGGAGCG [U3G G6A A15G C34A A70G], for which the yeast fitness was at most 0.5.

Turning to GUGCCGUUGGCGUAAUGGUAACGCGUCUCCCUUCUAAGGAGAAGACUGCGGGUUCGAGUCCCGUACGGAACG [U3G C33U], the yeast fitness amounted to 0.691. For the variant GUGCCGUUGGCGUAACGGUAACGCGUCUCCCUCCUAAGGAGAAGACUUCGGGUUCGAGUCCCGUACGGAACG [U3G U16C G48U], the yeast fitness came to 0.633. As for GUGCCGUUGCCGUAAUGGUAACGCGCCUCCCUCCUAAGGAGAAGACUGCGGGUUCGAGUCCCGUACGGAACG [U3G G10C U26C], the yeast fitness is at most 0.5. Consider GUGCCGUUGGCGUAAUGGUAACGCGUCUCCCUCCUAAGGAGAAGAUUGCGGGUUCGAGACCCGUACGGAACG [U3G C46U U59A], for which the yeast fitness is 0.562. Turning to GUGCCGUAGGCGUAAUGCUAACGCGUCUCCCUCCUAAGGAGAAGACUGCGGGUUCGAGUCCCGUACGGAACG [U3G U8A G18C], the yeast fitness was found to be 0.63.

Take GUGCCGUCGGCGUAGUGGUAACGGGUCUCCCUCCUAAGGAGAAGACUGCAGGUUUGAGUCCCGUACGGAACG [U3G U8C A15G C24G G50A C55U]: the yeast fitness was at most 0.5. As to GUGCCGUUGGCGUAAUGGUAACGCGUCUCCCUCCUAAGGAGAAGACUCCGGGUUCGAGUCCCGUACGGAACG [U3G G48C], the yeast fitness was found to be 1.06. As for GUGCCGUUGGCGUAAUGGUAACGCGUCUCCCUCCUAAGGAGAAGACUGCGGGUUCGAGUCCUGUACGGAUCG [U3G C62U A70U], the yeast fitness was 0.551. Regarding GUGCCGUUGGCGUAAUGGUAACGCGUCUCCCUCCUAAGGAGAACACUGCGGGUUCGAGUCCCGUACGGAACG [U3G G44C], the yeast fitness worked out at 0.739. In the case of GUGCCGUAGGCGUAAUGGUAACGCGUCUCCAUCCUAAGGAGAAGACUGAGGGUUCGAGUCCCGUACGGAACG [U3G U8A C31A C49A] it was at most 0.5; in that of GUGCCGUUGGCGUAAUGGUAACGCGUCUCCAUCCUAAGGAAAAGACUGCGGGUUCGAGUCCCGUACGGAACG [U3G C31A G41A], at most 0.5. Take GUGCCGUUGGCGUAAUGGUAACGCGUCUCGCUCCUAAGGAGAAGACUGUGGGUUCGAGUCCCGUACGGAACG [U3G C30G C49U]: the yeast fitness was at most 0.5. For the variant GUGCCGUUGGCGUAAUAGUAACGCGUGUCCCUUCUAAGGAGAAGGCUGCGGGUUCGAGUCCCGUACGGAACG [U3G G17A C27G C33U A45G], the yeast fitness was at most 0.5. For GUGCCGUUGGCGUAAGGGUAGCGCGUCUACCCUAUAAGGAGAAGACUGCGGGUUCGAGUCCCGUACGGAACG [U3G U16G A21G C29A U32C C33U C34A], the yeast fitness amounted to 0.788. Regarding GUGCCGUUGGCGUAAUGGUAACGCGUCUCCCUCCUAAGGAGAAGACUGCGGGUUAGAGUCCCGUACGGAACG [U3G C55A], the yeast fitness turned out to be 0.644. For GUGCCGUUGGCGUAAUGGUAACGCGUCUCUCUCCUAAGGAGAUGACUCCGGGUUCGAGUCCCGUACGCAACG [U3G C30U A43U G48C G68C], the yeast fitness is at most 0.5.

In the case of GUGCCGUCGGCGUAAUGGUAACGCGUCUCCCUCCUAAGGAGAAGACUGCGGGUUCGAGUCGCCUACGGAACG [U3G U8C C61G G63C], the yeast fitness was at most 0.5.

Regarding GUGCCGUUGGCCUAAUGGCAACGCGUCUCCCUCCUAAGGAGAAGACUGCGGGUUCGAGUUCCGUACGGAACG [U3G G12C U19C C60U], the yeast fitness is at most 0.5.

Turning to GUGCCGUGGGCGUAAUGGAAACGCGUCUCCCUCCUAAGGAGAAGACUGCGGGUUCGAGUCCCGUACGGCACG [U3G U8G U19A A69C], the yeast fitness is at most 0.5. Take GUUACGUUGGCGUCAUGGUAACGCGUCUCCCUCCUAAGGAGAAGACUGCGGGUUCGAGUGCCGUAUGAAACG [C4A A14C C60G C66U G68A]: the yeast fitness turned out to be 0.561. As for GUGCCGUUGGCGUAAUGGUAACGCGACUCCCUCCUAAGGAGAAGACUGCGGGUUCGAGUCCCGUACGGAACG [U3G U26A], the yeast fitness worked out at 0.944.

Consider GUGCCGUUGGCGUAAUGGUAACGCGUCUCCCUCCUAAGGAGAAGACUGCCGGUUCGAGUCCCGUACGGAACG [U3G G50C], for which the yeast fitness was determined as 0.699. Take GUGCCGUUGGCGUAAUGGUAACGCGUCUCCUUCCUAAGGAGAAGACUGCGGGUUCGAGUCCCGUACGGAACG [U3G C31U]: the yeast fitness is 1.
